# Measured values: ChEMBL document CHEMBL3525987, “Assessment of exposure of metabolites in preclinical species and humans at steady state from the single-dose radiolabeled absorption, distribution, metabolism, and excretion studies: a case study” (Drug Metab Dispos, 2012)
# Assays:
# Canis familiaris [1] = test: Half life as total radioactivity in male beagle dog plasma at 10 mg/kg, po administered as single dose by LC-MS/MS analysis; type: ADME, organism-based, Canis lupus familiaris; design: dose 10 mg/kg, dosed compound name [14C]lixivaptan, route oral; conditions: in vivo
# In short: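 Male beagles given 10 mg/kg [14C]drug oral suspension; jugular K2EDTA blood at 0.25-168 h. Parent by validated LC-MS/MS, total radioactivity by LSC; Tmax observed; t1/2 = 0.693/kel from terminal log-linear regression.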
# Rattus norvegicus [2] = test: Cmax as total radioactivity in male Sprague-Dawley rat plasma at 10 mg/kg, po administered as single dose via gavage by LC-MS/MS analysis; type: ADME, organism-based; design: dose 10 mg/kg, dosed compound name [14C]lixivaptan, route oral; conditions: in vivo
# In short: (§1)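 Jugular-cannulated Sprague-Dawley rats (5/gender) were fasted 18 h and gavaged once with 10 mg/kg [14C]lixivaptan suspended in water/pluronic F68. K2EDTA blood was taken at 0.25–168 h, with donor blood replaced from 1 h on. Total radioactivity was read by LSC (ng-equiv/ml) and parent by validated LC-MS/MS. Noncompartmental Cmax, log-linear kel and trapezoidal AUC followed.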
# Homo sapiens [3] = test: Cmax as total radioactivity in human plasma at 100 mg, po administered as single dose by LC-MS/MS analysis; type: ADME, organism-based; design: dose 100 mg, route oral, dosed compound name [14C]lixivaptan; conditions: in vivo
# In short: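 Fasted healthy males took one oral 100 mg (200 µCi) [14C]lixivaptan dose. Plasma was drawn from predose to 144 h. Total radioactivity was measured by LSC and converted to ng-equiv/ml via the dose specific activity; lixivaptan by validated LC-MS/MS. Noncompartmental analysis: Cmax observed; kel by log-linear regression; AUC0-t by linear trapezoid; extrapolation as Cest/kel.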
# Canis familiaris [4] = test: Drug recovery in cage wash/debris of male beagle dog at 10 mg/kg, po administered as single dose via gavage measured after 168 hrs by liquid scintillation counting; type: ADME, organism-based, Canis lupus familiaris; design: dose 10 mg/kg, dosed compound name [14C]lixivaptan, route oral; conditions: in vivo
# In short: (§2)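 Four male beagles got 10 mg/kg (2 ml/kg) [14C]drug suspension (5.0 mg/ml, pluronic F68/water, 1.04 µCi/mg) by gavage. Urine and feces collected over dry ice at 0-8, 8-24 h, then every 24 h to 7 days; urine by LSC, fecal homogenates combusted then LSC; cage wash/debris included; % of dose.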
# Homo sapiens [5] = test: Drug level in human plasma at 100 mg, po administered as single dose measured after 8 hrs by liquid scintillation counting; type: ADME, organism-based; design: dosed compound name [14C]lixivaptan; conditions: in vivo
# In short: (§3)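 Healthy male volunteers fasted ≥10 h, given single oral 100 mg (200 µCi) [14C]drug as two 50-mg capsules with 250 ml water. Plasma (from ~50 ml blood) at 0.5, 2, 4, 8, 12, 24, 36 h, profiled per subject. Acetonitrile extraction, C18 radio-HPLC with 0.2% formic acid acetonitrile/water gradient, on-line radioactivity detection as % plasma radioactivity; ng-equiv/ml from % × total radioactivity.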
# Homo sapiens [6] = test: Drug level in human plasma at 100 mg, po administered as single dose measured after 36 hrs by liquid scintillation counting; type: ADME, organism-based; design: dosed compound name [14C]lixivaptan; conditions: in vivo; in short: as §3
# Homo sapiens [7] = test: Half life as total radioactivity in human plasma at 100 mg, po administered as single dose by LC-MS/MS analysis; type: ADME, organism-based; design: dosed compound name [14C]lixivaptan; conditions: in vivo
# In short: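 Single oral 100 mg [14C]drug to healthy male volunteers; plasma at 0.25-144 h. Parent by validated LC-MS/MS, total radioactivity by LSC as ng-equiv/ml; Tmax from observed data; t1/2 = 0.693/kel from log-linear terminal regression.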
# [8] = Drug recovery in feces of male beagle dog at 10 mg/kg, po administered as single dose via gavage measured after 168 hrs by liquid scintillation counting; type: ADME, organism-based, Canis lupus familiaris; design: dose 10 mg/kg, dosed compound name [14C]lixivaptan, route oral; conditions: in vivo; in short: as §2
# Homo sapiens [9] = test: Cmax in human at 100 mg, po; conditions: in vivo
# Rattus norvegicus [10] = test: Drug level in female Sprague-Dawley rat plasma at 10 mg/kg, po administered as single dose via gavage measured after 1 hr by liquid scintillation counting; type: ADME, organism-based; design: dose 10 mg/kg, dosed compound name [14C]lixivaptan, route oral; conditions: in vivo
# In short: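 Sprague-Dawley rats (9/gender) were fasted 18 h and gavaged once with [14C]lixivaptan at 10 mg/kg (10 ml/kg), about 29.8 µCi/mg, suspended in deionized water with pluronic F68. Plasma came by cardiac puncture under isoflurane at 1, 8 and 24 h (3/gender/time) and was extracted twice with 2 volumes of acetonitrile. C18 radio-HPLC with a flow scintillation detector gave percent of plasma radioactivity per peak.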
# Homo sapiens [11] = test: AUC in human at 100 mg, po qd for 7 days; type: ADME, organism-based, Plasma; design: dosed compound name [14C]lixivaptan; conditions: in vivo, 168 h
# Rattus norvegicus [12] = test: AUC(0 to t) as total radioactivity in female Sprague-Dawley rat plasma at 10 mg/kg, po administered as single dose via gavage by LC-MS/MS analysis; type: ADME, organism-based; design: dose 10 mg/kg, dosed compound name [14C]lixivaptan, route oral; conditions: in vivo; in short: as §1
# [13] = Drug recovery in feces of female Sprague-Dawley rat at 10 mg/kg, po administered as single dose via gavage measured after 168 hrs by liquid scintillation counting; type: ADME, organism-based; design: dose 10 mg/kg, dosed compound name [14C]lixivaptan, route oral; conditions: in vivo
# In short: (§4)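 Intact SD rats (3/gender) dosed by gavage with [14C]drug 10 mg/kg (10 ml/kg, pluronic F68/water), housed in metabolism cages; urine and feces at 0-8, 8-24 h, then every 24 h to 7 days. Urine counted by LSC; feces homogenized 20% w/w in water, combusted, trapped CO2 counted; cage wash/debris included; % of dose.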
# [14] = Drug recovery in urine of human at […], po administered as single dose measured after 168 hrs by liquid scintillation counting; type: ADME, organism-based; design: dosed compound name [14C]lixivaptan, route oral; conditions: in vivo
# In short: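 Healthy male volunteers given single oral 100 mg (200 µCi) [14C]drug capsules after ≥10 h fast. Urine at 0-4, 4-8, 8-12, 12-24 h then 24-h intervals; feces as passed, to 168 h. Urine LSC; feces homogenized in water, combusted, LSC; % of dose.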
# [15] = Drug recovery in urine of male Sprague-Dawley rat at 10 mg/kg, po administered as single dose via gavage measured after 168 hrs by liquid scintillation counting; type: ADME, organism-based; design: dose 10 mg/kg, dosed compound name [14C]lixivaptan, route oral; conditions: in vivo; in short: as §4
# [16] = Drug recovery in urine of female Sprague-Dawley rat at 10 mg/kg, po administered as single dose via gavage measured after 168 hrs by liquid scintillation counting; type: ADME, organism-based; design: dose 10 mg/kg, dosed compound name [14C]lixivaptan, route oral; conditions: in vivo; in short: as §4
# Canis familiaris [17] = test: Drug level in beagle dog plasma at 10 mg/kg, po administered as single dose measured after 8 hrs by liquid scintillation counting; type: ADME, organism-based, Canis lupus familiaris; design: dose 10 mg/kg, dosed compound name [14C]lixivaptan, route oral; conditions: in vivo
# In short: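 Four male beagles fasted 18 h were gavaged once with [14C]lixivaptan at 10 mg/kg (2 ml/kg). The 5.0 mg/ml suspension was in deionized water with pluronic F68 (1.04 µCi/mg). Jugular K2EDTA plasma was taken at 2, 8 and 24 h and extracted twice with 2 volumes of acetonitrile. Profiling used C18 radio-HPLC (ammonium formate/acetonitrile gradient) with on-line flow scintillation detection. Each peak is reported as percent of plasma radioactivity.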
# Homo sapiens [18] = test: Drug level in human plasma at 100 mg, po administered as single dose measured after 2 hrs by liquid scintillation counting; type: ADME, organism-based; design: dosed compound name [14C]lixivaptan; conditions: in vivo; in short: as §3
# Rattus norvegicus [19] = test: Cmax as total radioactivity in female Sprague-Dawley rat plasma at 10 mg/kg, po administered as single dose; type: ADME, organism-based; design: dose 10 mg/kg, dosed compound name [14C]lixivaptan, route oral; conditions: in vivo; in short: as §1
# [20] = Retention time of the compound by HPLC analysis; type: physicochemical; design: dosed compound name [14C]lixivaptan
# [21] = Drug recovery in bile of bile duct-cannulated male Sprague-Dawley rat at 10 mg/kg, po administered as single dose via gavage measured from 0 to 48 hrs by liquid scintillation counting; type: ADME, organism-based; design: dose 10 mg/kg, dosed compound name [14C]lixivaptan, route oral; conditions: in vivo
# In short: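 Bile-duct cannulated SD rats (n=5) got single gavage of [14C]drug 10 mg/kg as pluronic F68/water suspension. Bile collected on wet ice at 0-4, 4-8, 8-24, 24-48 h; drinking water supplemented with bile salts and electrolytes. Duplicate aliquots counted by liquid scintillation; expressed as % of dose.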
structure (smiles),measurement,setting,value
Cc1ccc(F)cc1[14C](=O)Nc1ccc(C(=O)N2Cc3cccn3Cc3ccccc32)c(Cl)c1,t1/2,Canis familiaris [1],69.7 h
same,Cmax,Rattus norvegicus [2],2820 ngequiv/ml
same,Cmax,Homo sapiens [3],1770 ngequiv/ml
same,Radiolabel recovery,Canis familiaris [4],4.9%
same,Compound recovery,Homo sapiens [5],6.7%
same,Compound recovery,Homo sapiens [6],3.6%
same,t1/2,Homo sapiens [7],25.5 h
same,Radiolabel recovery,[8],83.1%
same,Cmax,Homo sapiens [9],454 ngequiv/ml
same,Compound recovery,Rattus norvegicus [10],29.9%
same,AUC,Homo sapiens [11],1860 ng.Eq.hr/ml
same,AUCt,Rattus norvegicus [12],36700 ng.Eq.hr/ml
same,Radiolabel recovery,[13],92%
same,Radiolabel recovery,[14],20.5%
same,Radiolabel recovery,[15],5.77%
same,Radiolabel recovery,[16],7.6%
same,Compound recovery,Canis familiaris [17],14.9%
same,Compound recovery,Homo sapiens [18],13.4%
same,Cmax,Rattus norvegicus [19],1960 ngequiv/ml
same,Retention_time,[20],34.3 min
same,Radiolabel recovery,[21],65.4%
